Publication PMC5615865 (Research in Pharmaceutical Sciences, 2017)

Columns and labels:
Jack bean urease = Jack bean urease (Canavalia ensiformis, UniProt P07374); assay: Urease inhibitory assay; format: biochemical; settings: urea 25 mM, pH 7.4, 37°C, triplicate
Procedure, shortened: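 Enzyme solution (2 mg/mL stock) was mixed with urea and test compound at various concentrations in 100 mM sodium phosphate, pH 7.4, then incubated 30 min at 37°C. An aliquot was taken into phenol–nitroprusside and alkaline hypochlorite–NaOH reagents and incubated a further 30 min at 37°C, and A625 was read. % inhibition was calculated against the solvent-plus-enzyme control, and IC50 was fitted. Run in triplicate with a hydroxyurea standard.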

[1] = no reference given; cited from earlier work

Sequence of Jack bean urease (P07374 whole entry, looked up): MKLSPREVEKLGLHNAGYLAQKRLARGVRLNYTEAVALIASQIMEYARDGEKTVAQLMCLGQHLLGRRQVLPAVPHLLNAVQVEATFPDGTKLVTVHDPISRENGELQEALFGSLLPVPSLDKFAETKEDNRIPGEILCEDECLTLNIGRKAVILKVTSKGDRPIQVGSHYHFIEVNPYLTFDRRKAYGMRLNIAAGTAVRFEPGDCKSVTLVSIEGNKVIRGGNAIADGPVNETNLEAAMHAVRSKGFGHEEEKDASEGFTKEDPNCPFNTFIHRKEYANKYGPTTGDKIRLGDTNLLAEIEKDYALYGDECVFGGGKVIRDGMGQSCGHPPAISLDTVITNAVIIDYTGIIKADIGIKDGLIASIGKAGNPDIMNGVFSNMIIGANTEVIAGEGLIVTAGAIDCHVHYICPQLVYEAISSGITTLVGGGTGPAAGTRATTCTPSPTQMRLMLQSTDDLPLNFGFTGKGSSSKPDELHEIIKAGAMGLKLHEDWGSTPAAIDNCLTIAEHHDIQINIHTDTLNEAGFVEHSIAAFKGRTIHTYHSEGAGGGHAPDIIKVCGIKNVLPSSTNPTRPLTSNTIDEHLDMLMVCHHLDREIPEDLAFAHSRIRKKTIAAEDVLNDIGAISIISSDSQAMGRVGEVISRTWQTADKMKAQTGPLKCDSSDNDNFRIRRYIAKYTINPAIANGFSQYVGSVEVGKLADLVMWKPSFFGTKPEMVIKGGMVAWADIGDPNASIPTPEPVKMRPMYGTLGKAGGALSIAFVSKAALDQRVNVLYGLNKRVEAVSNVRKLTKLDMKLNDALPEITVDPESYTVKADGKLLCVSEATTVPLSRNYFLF

Compound | IC50 (Jack bean urease) [µM] | pKa [1]
NC(=O)NO [hydroxyurea] | 100 | 
COC(=O)CC(C)=O [methyl acetoacetate] |  | 11.0
